These results are taken from article PMC3046310 (Bioconjugate chemistry, 2010).

“Also recorded” adds a separate entry of the source.

Series [1] deals with T1, MC1R (Mus musculus, UniProt Q01727). Particulars: previous studies; ref [19]; cited from earlier work.
A further series deals with B16F10 murine melanoma. Description: Biodistribution in C57BL/6 mice bearing B16F10 tumors. Format: in vivo. In a few lines: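 Male C57BL/6 mice, 5–6 weeks old, were given 1 × 10^6 B16F10 cells in the right flank. At tumor diameter ~8 mm, 110–130 μCi (4.07–4.81 MBq) 18F tracer in PBS (0.01 M, pH 7.4) was injected i.v. into the tail vein. Mice (n=3) were killed by CO2 at 1, 2 and 4 h p.i. Tumor, blood and organs were weighed and γ-counted, giving %ID/g. Groups were compared by unpaired Student's t-test.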

For a further series, the system named is A375M human melanoma. Kind of series: Biodistribution in Foxn1 nude mice bearing A375M tumors. Format: in vivo.
In another series the test system is B16F10 tumors. Kind of series: Small-animal PET imaging of mice bearing B16F10 tumors. Format: in vivo, murine. As to conditions: for PET tumor delineation / image quality: B16F10 tumors, 1 and 2 h p.i. In short, it runs like this: (§1)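 Mice bearing B16F10 or A375M tumors received 110–130 μCi (4.07–4.81 MBq) 18F tracer via the tail vein. At 1 and 2 h p.i., mice under 2% isoflurane were placed prone for 5-min static small-animal PET scans, reconstructed by 2D OSEM without attenuation correction. ROIs drawn on decay-corrected coronal images were converted to %ID/g using a calibration constant, assuming 1 g/mL tissue density.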

In a further series the test system is A375M melanoma. Kind of series: Small-animal PET imaging of mice bearing A375M tumors. Format: in vivo, human. In short, it runs like this:
as §1

Series [2] deals with T1, MC1R. Description: In vitro cell binding assay. Also on record: species or system murine. As to conditions: B16F10 cells. In short, it runs like this:
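B16F10 cells were grown in high-glucose DMEM with 10% FBS and penicillin/streptomycin at 37 °C and 5% CO2. Cells (0.5 × 10^6) were resuspended in DMEM with 25 mM HEPES, 0.2% BSA and 0.3 mM 1,10-phenanthroline. They were incubated for 90 min at 37 °C with test compound (10^−12–10^−6 M) and ~40,000 cpm 125I-(Tyr2)-NDP. Cells were washed three times with ice-cold PBS and counted. IC50 was taken as the competitor concentration giving 50% inhibition of radioligand binding.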

[3] abbreviates: C57BL/6 mice, B16F10, 2 h p.i., i.v. 110-130 μCi, mean ± SD, n = 3.
Setting [4] is: Foxn1 nude mice, A375M, 2 h p.i., i.v. 110-130 μCi, mean ± SD, n = 3.

T1 sequence (Q01727 whole entry): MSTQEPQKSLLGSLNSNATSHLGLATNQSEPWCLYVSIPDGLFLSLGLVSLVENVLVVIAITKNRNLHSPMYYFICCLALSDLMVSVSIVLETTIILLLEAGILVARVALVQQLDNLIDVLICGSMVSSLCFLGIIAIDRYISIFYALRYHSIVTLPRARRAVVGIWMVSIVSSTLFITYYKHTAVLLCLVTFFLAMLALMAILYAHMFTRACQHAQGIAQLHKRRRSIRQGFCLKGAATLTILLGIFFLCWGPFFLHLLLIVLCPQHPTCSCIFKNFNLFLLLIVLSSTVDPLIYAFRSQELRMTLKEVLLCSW

Turning to “Ac-d,Lys-ReCCMSH(Arg^11) (sidechain bridge or staple) [RMSH-1]”, at MC1R [1], the “MC1R binding affinity of unconjugated RMSH isomers” value was “high MC1R binding affinity in nanomolar (nM) range”.

For `CC(=O)N[C@H](CCCCNC(=O)C(C)F)C(=O)N[C@@H](CS)C(=O)N[C@@H](CS)C(=O)N[C@@H](CCC(=O)O)C(=O)N[C@@H](Cc1c[nH]cn1)C(=O)N[C@H](Cc1ccccc1)C(=O)N[C@@H](CCCNC(=N)N)C(=O)N[C@@H](Cc1c[nH]c2ccccc12)C(=O)N[C@@H](CS)C(=O)N[C@@H](CCCNC(=N)N)C(=O)N1CCC[C@H]1C(=O)N[C@H](C(N)=O)C(C)C` (some centres unmarked) [^18F-FP-RMSH-1], in the series with B16F10 murine melanoma (B16F10 model), the “Muscle uptake” value is listed as “low uptake in muscle”; the “blood clearance” value is listed as “rapid blood clearance”; the “lung and liver uptake compared with ^18F-FB-RMSH-1” value was “much lower uptake in lung and liver”; the “tumor-to-blood and tumor-to-muscle ratios compared with ^18F-FB-RMSH-1” value is “Much higher tumor-to-blood and tumor-to-muscle ratios”. The “kidney uptake compared with ^18F-FB-RMSH-1” value in the series on B16F10 murine melanoma (B16F10 tumor bearing mice, P < 0.05) is on record as “lower kidney uptake”. Besides, the “Tumor / Muscle uptake ratio” value in the series on B16F10 murine melanoma (setting [3]) was 9.36 ± 3.98. Besides, in the series on A375M human melanoma (2 h p.i., P < 0.01), the “A375M tumor uptake compared with B16F10 tumors” value is on record as “significantly lower than in B16F10 tumors”. In the series with A375M human melanoma (setting [4]), the Heart uptake came out at 0.41 ± 0.19 %ID/g, the Intestine uptake is recorded as 0.40 ± 0.19 %ID/g, the Liver uptake is 0.69 ± 0.21 %ID/g and the Pancreas uptake is recorded as 0.78 ± 0.49 %ID/g. Besides, in the series with B16F10 tumors (B16F10, 1 and 2 h p.i.), the “PET liver and kidney uptake” value was “moderate to high uptake in liver and kidney”. For the same molecule, the “PET tumor delineation / image quality” value in the series with B16F10 tumors was “Improved quality of PET images; also recorded: clearly delineated over the background at 1 and 2 h p.i”. In the series with A375M melanoma (1 and 2 h, compared with B16F10 tumor bearing mice), the “PET tumor uptake and tumor-to-background ratio, A375M” value was “much lower tumor uptake and poor tumor-to-background ratio”. Besides, in the series on A375M melanoma (1 and 2 h p.i.), the “PET kidney activity accumulation, A375M” value is recorded as “high activity accumulation in kidneys” and the “PET visibility of A375M tumor” value was “barely discernable; also recorded: barely noticeable”.

With “Ac-d,Lys-ReCCMSH(Arg^11) (sidechain bridge or staple) [RMSH-2]”, on MC1R [1], the “MC1R binding affinity of unconjugated RMSH isomers” value is on record as “high MC1R binding affinity in nanomolar (nM) range”.

On to `CC(=O)N[C@H](CCCCNC(=O)C(C)F)C(=O)N[C@@H](CS)C(=O)N[C@@H](CS)C(=O)N[C@@H](CCC(=O)O)C(=O)N[C@@H](Cc1c[nH]cn1)C(=O)N[C@H](Cc1ccccc1)C(=O)N[C@@H](CCCNC(=N)N)C(=O)N[C@@H](Cc1c[nH]c2ccccc12)C(=O)N[C@@H](CS)C(=O)N[C@@H](CCCNC(=N)N)C(=O)N1CCC[C@H]1C(=O)N[C@H](C(N)=O)C(C)C` (some centres unmarked) [^19F-FP-RMSH-1], for which, at MC1R [2], the “receptor binding affinity” value is reported as “within low nM range”.

For `CC(=O)N[C@H](CCCCNC(=O)C(C)F)C(=O)N[C@@H](CS)C(=O)N[C@@H](CS)C(=O)N[C@@H](CCC(=O)O)C(=O)N[C@@H](Cc1c[nH]cn1)C(=O)N[C@H](Cc1ccccc1)C(=O)N[C@@H](CCCNC(=N)N)C(=O)N[C@@H](Cc1c[nH]c2ccccc12)C(=O)N[C@@H](CS)C(=O)N[C@@H](CCCNC(=N)N)C(=O)N1CCC[C@H]1C(=O)N[C@H](C(N)=O)C(C)C` (some centres unmarked) [^19F-FP-RMSH-2], on MC1R [2], the “receptor binding affinity” value is given as “within low nM range”.

`CC(=O)N[C@H](CCCCNC(=O)C(C)F)C(=O)N[C@@H](CS)C(=O)N[C@@H](CS)C(=O)N[C@@H](CCC(=O)O)C(=O)N[C@@H](Cc1c[nH]cn1)C(=O)N[C@H](Cc1ccccc1)C(=O)N[C@@H](CCCNC(=N)N)C(=O)N[C@@H](Cc1c[nH]c2ccccc12)C(=O)N[C@@H](CS)C(=O)N[C@@H](CCCNC(=N)N)C(=O)N1CCC[C@H]1C(=O)N[C@H](C(N)=O)C(C)C` (some centres unmarked) [^18F-FP-RMSH-2]: the “liver and lung uptake compared with ^18F-FB-RMSH-2, B16F10” value in the series with B16F10 murine melanoma ("in both models" (P < 0.05), B16F10 model) was “lower”. Moreover, in the series with B16F10 murine melanoma (setting [3]), the Blood uptake turned out to be 0.31 ± 0.11 %ID/g, the Bone uptake was found to be 0.52 ± 0.08 %ID/g, the Brain uptake came to 0.04 ± 0.01 %ID/g and the Heart uptake is listed as 0.21 ± 0.06 %ID/g. In the series on B16F10 murine melanoma (setting [3]), this molecule registered an Intestine uptake of 0.91 ± 0.33 %ID/g, a Lung uptake of 0.64 ± 0.15 %ID/g, a Muscle uptake of 0.20 ± 0.05 %ID/g and a Pancreas uptake of 0.10 ± 0.03 %ID/g. For the same molecule, in the series with B16F10 murine melanoma (setting [3]), the Spleen uptake came out at 0.53 ± 0.03 %ID/g, the Stomach uptake came to 0.42 ± 0.14 %ID/g, the “Tumor / Blood uptake ratio” value stood at 2.74 ± 0.80 and the “Tumor / Muscle uptake ratio” value was determined as 3.98 ± 1.09. The “liver uptake compared with ^18F-FP-RMSH-1” value with B16F10 murine melanoma (biodistribution, 2 h) is “higher uptake in liver”. Moreover, in the series with A375M human melanoma ("in both models" (P < 0.05), A375M model), the “liver and lung uptake compared with ^18F-FB-RMSH-2, A375M” value was “lower”. The “liver and kidney uptake compared with ^18F-FP-RMSH-1, A375M” value with A375M human melanoma (A375M model, P < 0.05) was “higher uptake in liver and kidney”. In the series with A375M human melanoma (setting [4]), the Blood uptake is recorded as 0.20 ± 0.09 %ID/g, the Bone uptake is on record as 0.25 ± 0.12 %ID/g, the Brain uptake is on record as 0.04 ± 0.01 %ID/g and the Heart uptake came out at 0.18 ± 0.07 %ID/g. In the series on A375M human melanoma (setting [4]), the Intestine uptake is reported as 0.17 ± 0.00 %ID/g, the Liver uptake was 1.66 ± 0.08 %ID/g, the Lung uptake came to 0.47 ± 0.21 %ID/g and the Muscle uptake was 0.10 ± 0.02 %ID/g. For the same molecule, in the series on A375M human melanoma (setting [4]), the Pancreas uptake came out at 0.09 ± 0.01 %ID/g, the Spleen uptake is given as 0.27 ± 0.03 %ID/g, the Stomach uptake came out at 0.52 ± 0.50 %ID/g and the “Tumor / Blood uptake ratio” value is recorded as 2.90 ± 0.04. The “Tumor / Muscle uptake ratio” value in the series with A375M human melanoma (setting [4]) is 6.40 ± 2.66. In addition, the “PET tumor uptake compared with ^18F-FP-RMSH-1” value with B16F10 tumors (B16F10, 1 and 2 h, ROI quantification, P < 0.01) was “much lower tumor uptake”. Besides, the “PET liver and kidney uptake” value in the series on B16F10 tumors (B16F10, 1 and 2 h p.i.) was “moderate to high uptake in liver and kidney”. Further, the “PET kidney uptake compared with ^18F-FP-RMSH-1” value in the series on B16F10 tumors (B16F10, 1 and 2 h p.i., ROI quantification, n = 3, P < 0.01) is given as “much higher uptake in kidney”. Further, the “PET tumor delineation / image quality” value in the series on B16F10 tumors was “much less prominent tumor uptake”.
